Entries after “also recorded” stand apart in the source; their conditions may differ.
Tests used:
[1] = system: SMN2 expression; test: SMN2-luciferase reporter assay; type: cell-based; details: for activity in the luciferase reporter assay (in words): SAR statements in the text
Outline: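 Reporter cells carrying the SMN2-luciferase construct were exposed to test compound at 0.1–50 μM, with DMSO (0.1%) controls. Luciferase signal gave dose-response curves, from which EC50 and percent maximum increase in SMN2 expression were taken. Values are mean ± S.E.M.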

[2] = system: SMNΔ7 mice; test: preliminary efficacy study in SMNΔ7 mice; type: in vivo, mouse; details: 20 mg/kg i.p. once daily from PND 2, compared to vehicle
[3] = system: SMN-luciferase reporter transcripts; test: qRT-PCR analysis of SMN-luciferase reporter transcripts; type: cell-based; details: 24 hours required for full activation
[4] = stability in mouse microsomes; type: in vitro ADME
[5] = aqueous solubility; type: physicochemical
[6] = system: SMN1-luciferase construct; test: SMN1-luciferase construct expression; type: cell-based
[7] = system: SMN2 expression; details: hit compounds from high-throughput screening; cited from earlier work

| Structure (SMILES) | activity in the luciferase reporter assay (in words) [1] | EC50 [1] | further results |
| --- | --- | --- | --- |
| COc1ccc2c(c1OC)C(c1cc(Br)ccc1F)CC(=O)N2 (centres unmarked) [5a] | complete loss of activity |  |  |
| COc1cc2c(c(OC)c1)C(c1cc(Br)ccc1F)CC(=O)N2 (centres unmarked) [5b] | complete loss of activity |  |  |
| COc1cc2c(c(OC)c1OC)C(c1ccccc1F)CC(=O)N2 (centres unmarked) [5c] | complete loss in activity | > 50 µM |  |
| COc1cc2c(c(OC)c1OC)C(c1cccc(Br)c1)CC(=O)N2 (centres unmarked) [5d] | complete loss in activity | > 50 µM |  |
| COc1cc2c(c(OC)c1OC)C(c1cc(F)ccc1F)CC(=O)N2 (centres unmarked) [5f] | not active | > 50 µM |  |
| COc1cc2c(c(OC)c1OC)C(c1cc(C#N)ccc1F)CC(=O)N2 (centres unmarked) [5g] | not active | > 50 µM |  |
| COc1cc2c(c(OC)c1OC)C(c1cc([N+](=O)[O-])ccc1F)CC(=O)N2 (centres unmarked) [5h] | not active | > 50 µM |  |
| COc1cc2c(c(OC)c1OC)C(c1cc(C(N)=O)ccc1F)CC(=O)N2 (centres unmarked) [5i] | not active | > 50 µM |  |
| COc1cc2c(c(OC)c1OC)C(c1cccc(Cl)c1Cl)CC(=O)N2 (centres unmarked) [5j] | inactive | > 50 µM |  |
| COc1cc2c(c(OC)c1OC)C(c1ccc(Cl)cc1Cl)CC(=O)N2 (centres unmarked) [5k] | inactive | > 50 µM |  |
| COc1cc2c(c(OC)c1OC)C(c1ccc(F)c(F)c1)CC(=O)N2 (centres unmarked) [5l] | inactive | > 50 µM |  |
| COc1cc2c(c(OC)c1OC)C(c1ccc(Cl)c(Cl)c1)CC(=O)N2 (centres unmarked) [5m] | inactive | > 50 µM |  |
| COc1cc2c(c(OC)c1OC)C(c1cc(Br)ccc1F)CC(=O)N2C (centres unmarked) [6a] | inactive |  |  |
| COc1cc2c(c(OC)c1OC)C(c1cc(Br)ccc1F)C(C)C(=O)N2 (centres unmarked) [6b] | inactive |  |  |
| COc1cc2c(c(OC)c1OC)C(c1cc(Cl)ccc1F)NC(=O)N2 (centres unmarked) [9a] | improved potency and efficacy; also recorded: very promising activity |  | ability to right themselves [2]: increase in the ability to right themselves; SMN-luciferase protein expression from the SMN2-luciferase construct ([1]; secondary characterisation): increased SMN-luciferase protein expression; amount of exon 7 included transcripts [3]: corresponding increase; amount of total SMN-luciferase reporter transcripts [3]: increased; stability in mouse microsomes (in words) [4]: promising stability; aqueous solubility (in words) [5]: improved aqueous solubility; SMN-luciferase protein expression from the SMN1-luciferase construct [6]: increased SMN-luciferase protein expression |
| COc1cc2c(c(OC)c1OC)C(c1ccccc1F)N(C)C(=O)N2 (centres unmarked) [9b] | less active; also recorded: partial, but not a complete, loss in activity | 10 µM | Emax ([1]; read-out: percent maximum increase in SMN2 expression): 100% |
| CCCN1C(=O)Nc2cc(OC)c(OC)c(OC)c2C1c1cccc(Cl)c1 (centres unmarked) [9c] | inactive; also recorded: partial, but not a complete, loss in activity |  |  |
| COc1cc2c(c(OC)c1OC)C(c1cccc(F)c1)NC(=O)N2 (centres unmarked) [9d] | retained some activity |  |  |
| COc1cc2c(c(OC)c1OC)C(c1ccc(F)cc1)NC(=O)N2 (centres unmarked) [9e] | retained some activity |  |  |

| Structure (SMILES) | activity in the luciferase reporter assay (in words) [1] | EC50 [1] | further results |
| --- | --- | --- | --- |
| COc1cc2c(c(OC)c1OC)C(c1ccccc1Cl)NC(=O)N2 (centres unmarked) [9f] |  | > 50 µM |  |
| COc1cc2c(c(OC)c1OC)C(c1ccc(Cl)cc1)NC(=O)N2 (centres unmarked) [9g] | retained some activity |  |  |
| COc1ccccc1C1NC(=O)Nc2cc(OC)c(OC)c(OC)c21 (centres unmarked) [9h] |  | > 50 µM |  |
| COc1ccc(C2NC(=O)Nc3cc(OC)c(OC)c(OC)c32)cc1 (centres unmarked) [9j] |  | > 50 µM |  |
| COc1cc2c(c(OC)c1OC)C(c1cc(-c3ccccc3)ccc1F)NC(=O)N2 (centres unmarked) [9l] | inactive | > 50 µM |  |
| COc1cc2c(c(OC)c1OC)C(c1cc(C#N)ccc1F)NC(=O)N2 (centres unmarked) [9m] | inactive | > 50 µM |  |
| COc1cc2c(c(OC)c1OC)C(c1cc(F)ccc1F)NC(=O)N2 (centres unmarked) [9n] | less active |  |  |
| COc1ccc(F)c(C2NC(=O)Nc3cc(OC)c(OC)c(OC)c32)c1 (centres unmarked) [9o] | inactive | > 50 µM |  |
| COc1cc2c(c(OC)c1OC)C(c1ccc(Cl)cc1F)NC(=O)N2 (centres unmarked) [9p] | tolerated |  |  |
| COc1cc(Cl)ccc1C1NC(=O)Nc2cc(OC)c(OC)c(OC)c21 (centres unmarked) [9q] | activity was restored |  |  |
| COc1ccc(Cl)cc1C1NC(=O)Nc2cc(OC)c(OC)c(OC)c21 (centres unmarked) [9r] | activity was restored |  |  |
| CC(C)c1cc(C(=O)Nc2ccc(F)c(Cl)c2)no1 [compound 1] |  |  | increase in expression of SMN2 [7]: 2 fold |
| COc1cc2c(c(OC)c1OC)C(c1cc(Br)ccc1F)CC(=O)N2 (centres unmarked) [compound 2] |  |  | increase in expression of SMN2 [7]: 2 fold |
| COc1cc2[nH]c(=O)nc(-c3cc(Cl)ccc3F)c2c(OC)c1OC [compound 13] | inactive |  |  |
| COc1cc2c(c(OC)c1OC)C(c1cc(Cl)ccc1F)=NCC(=O)N2 [compound 14] | retained potency similar to the lead 2, although its efficacy was reduced |  |  |
| COc1cc2c(c(OC)c1OC)C(c1cc(Cl)ccc1F)OC(=O)N2 (centres unmarked) [compound 16] | encouraging activity |  |  |
| COc1cc2c(c(OC)c1OC)C(c1cc(Cl)ccc1F)OCC(=O)N2 (centres unmarked) [compound 19] | improved potency and efficacy |  | stability in mouse microsomes (in words) [4]: poor; aqueous solubility (in words) [5]: improved aqueous solubility |
| COc1cc2c(c(OC)c1OC)C(c1cc(Cl)ccc1F)OCC(=O)N2C (centres unmarked) [compound 21] | not tolerated |  |  |
| COc1cc2c(c(OC)c1OC)C(C)(c1cc(Cl)ccc1F)OCC(=O)N2 (centres unmarked) [compound 23] | not tolerated |  |  |

From publication PMC5701662 (Bioorganic & medicinal chemistry letters, 2017)
